Values joined by “and” are separate entries in the source; they are usually repeats but may differ in a detail not shown here. Identical values can stand only once. “Also recorded” adds a separate entry of the source. Like-named read-outs stand apart in the source and are kept apart here. Marks after values point to notes of the source that are not given here.
Tests used:
NTCP [1] = molecular target: T1, NTCP (Homo sapiens, UniProt Q14973); test: Taurocholate uptake inhibition study in NTCP-HEK monolayers; format: cell-based
T1 sequence (Q14973 1-349): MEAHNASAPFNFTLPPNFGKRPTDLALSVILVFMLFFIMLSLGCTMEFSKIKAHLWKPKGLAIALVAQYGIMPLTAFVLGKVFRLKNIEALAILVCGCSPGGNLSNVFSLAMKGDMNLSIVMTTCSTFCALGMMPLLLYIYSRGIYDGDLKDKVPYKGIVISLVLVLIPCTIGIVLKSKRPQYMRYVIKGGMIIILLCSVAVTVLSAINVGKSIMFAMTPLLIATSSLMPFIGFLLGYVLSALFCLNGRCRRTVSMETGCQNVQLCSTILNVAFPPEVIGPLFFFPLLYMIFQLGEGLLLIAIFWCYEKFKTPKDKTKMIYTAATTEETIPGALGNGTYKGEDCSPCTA

NTCP-HEK monolayers = test: Passive permeability from uptake in sodium-free buffer, NTCP-HEK monolayers; format: in vitro ADME
ASBT [2] = molecular target: T2, ASBT (Homo sapiens, UniProt Q12908); settings: read-out: Ki (μM) ASBT; ASBT-MDCK; ref Balakrishnan et al., 2006b; cited from earlier work
T2 sequence (Q12908 1-348): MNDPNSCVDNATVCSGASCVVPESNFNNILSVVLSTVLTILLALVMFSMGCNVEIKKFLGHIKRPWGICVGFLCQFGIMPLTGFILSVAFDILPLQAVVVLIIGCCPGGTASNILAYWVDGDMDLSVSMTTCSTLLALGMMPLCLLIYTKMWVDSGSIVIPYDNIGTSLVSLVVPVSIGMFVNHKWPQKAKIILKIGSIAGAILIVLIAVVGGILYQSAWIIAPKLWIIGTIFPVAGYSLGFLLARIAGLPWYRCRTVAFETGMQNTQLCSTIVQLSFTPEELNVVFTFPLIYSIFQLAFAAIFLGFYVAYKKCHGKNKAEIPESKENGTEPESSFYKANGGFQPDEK

ASBT-MDCK monolayers [3] = settings: passive permeability, ref Balakrishnan et al., 2006b; cited from earlier work
ASBT [4] = molecular target: T2, ASBT; test: Taurocholate uptake inhibition study in ASBT-MDCK monolayers; format: cell-based; settings: for Ki: read-out: Ki (μM) ASBT, inhibition of [3H]-taurocholate uptake (2.5 μM cold TCA), 10 min, 37 °C
ASBT [5] = molecular target: T2, ASBT; test: Assessment of inhibition type; format: cell-based; settings: inhibitor 152 μM (I/Ki = 10), taurocholate 1–200 μM
NTCP [6] = molecular target: T1, NTCP; test: Assessment of inhibition type; format: cell-based; settings: inhibitor 118 μM (I/Ki = 10), taurocholate 1–200 μM
ASBT-MDCK monolayers [7] = test: Passive permeability from uptake in sodium-free buffer, ASBT-MDCK monolayers; format: in vitro ADME
ASBT [8] = molecular target: T2, ASBT; test: Uptake study in ASBT-MDCK monolayers; format: cell-based
NTCP [9] = molecular target: T1, NTCP; test: Uptake study in NTCP-HEK monolayers; format: cell-based
Outline: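 Stably transfected NTCP-HEK cells (hygromycin selection) were seeded at 2.5 × 10⁵/well on poly-D-lysine plates, cultured two days and washed with HBSS. Analogue was given at 1 to 250 μM in HBSS or sodium-free buffer (NaCl replaced by tetraethylammonium chloride). Read-out was acetonitrile lysis then LC/MS. Kinetics were fitted by nonlinear regression (eqns 2, 3). Jmax was normalized to same-occasion taurocholate Jmax. Highest distinguishable Kt = (Jmax/2)/Pp.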

[10] = Ki (μM) NTCP, inhibition of [3H]-taurocholate uptake (2.5 μM cold taurocholate), NTCP-HEK monolayers, 5 min, 37 °C
[11] = passive permeability, sodium-free buffer, NTCP-HEK
[12] = read-out: Ki (μM) NTCP, inhibition of [3H]-taurocholate uptake (2.5 μM cold taurocholate), NTCP-HEK monolayers, 5 min, 37 °C
[13] = read-out: NTCP inhibitor class (strong / moderate / weak), class by Ki, NTCP-HEK

C[C@H](CCC(=O)O)[C@H]1CC[C@H]2[C@@H]3[C@@H](O)C[C@@H]4C[C@H](O)CC[C@]4(C)[C@H]3CC[C@]12C [UDCA, ursodeoxycholic acid, reference compound]
Ki (NTCP [1]; [10]): 4.9 ± 0.47 µM | NTCP Pp*10^6 (cm/s) (NTCP-HEK monolayers; [11]): 27.2±0.8 ×10^−6 cm/s | Ki (ASBT [2]): 22.6 ± 3 µM | ASBT Pp*10^6 (cm/s) (ASBT-MDCK monolayers [3]): 21.2±0.9 ^a ×10^−6 cm/s

COC(=O)CC[C@@H](C)[C@H]1CC[C@H]2[C@@H]3[C@@H](O)C[C@@H]4C[C@H](O)CC[C@]4(C)[C@H]3CC[C@]12C [Compound 16, methyl ursodeoxycholate]
Ki (ASBT [4]): 29.8 ± 5.1 µM | Ki (NTCP [1]; [12]): 1.22 ± 0.1 µM

C[C@H](CCC(=O)NCC(=O)O)[C@H]1CC[C@H]2[C@@H]3[C@@H](OC(=O)c4cccnc4)C[C@@H]4C[C@H](O)CC[C@]4(C)[C@H]3CC[C@]12C [Compound 8, 7-nicotinoyl glycoursodeoxycholate]
Ki (ASBT [4]): 15.2 ± 0.8 µM | Ki (NTCP [1]; [12]): 11.8 ± 2.1 µM | type of inhibition of ASBT (best fitting model) (ASBT [5]): competitive inhibitor; also recorded: competitive model was the best fitting model | type of inhibition of NTCP (best fitting model) (NTCP [6]): competitive inhibitor; also recorded: competitive model was the best fitting model | ASBT Pp*10^6 (cm/s) (ASBT-MDCK monolayers [7]; passive permeability, sodium-free buffer, ASBT-MDCK): 0.95±0.05 ×10^−6 cm/s | NTCP Pp*10^6 (cm/s) (NTCP-HEK monolayers; [11]): 7.26±0.45 ×10^−6 cm/s

C[C@H](CCC(=O)O)[C@H]1CC[C@H]2[C@@H]3C(=O)C[C@@H]4CC(=O)CC[C@]4(C)[C@H]3CC(=O)[C@]12C [Compound 13, dehydrocholic acid]
Ki (μM) ASBT (ASBT [4]; inhibition of [3H]-taurocholate uptake (2.5 μM cold TCA), 10 min, 37 °C): did not inhibit; also recorded: did not show any ASBT inhibition; also recorded: No inhibition | Ki (NTCP [1]; [10]): 355 ± 59 µM | Ki (NTCP [1]; NTCP inhibitor class (strong / moderate / weak), class by Ki, NTCP-HEK): > 100 µM | NTCP inhibitor class (strong / moderate / weak) (NTCP [1]; class by Ki, NTCP-HEK): weakly

C[C@H](CCC(=O)O)[C@H]1CC[C@H]2[C@@H]3[C@H](O)C[C@@H]4C[C@H](O)CC[C@]4(C)[C@H]3CC[C@]12C [CDCA, chenodeoxycholic acid, reference compound]
Ki (NTCP [1]; [10]): 0.939 ± 0.057 µM | NTCP Pp*10^6 (cm/s) (NTCP-HEK monolayers; [11]): 60.7±0.5 ×10^−6 cm/s | Ki (ASBT [2]): 1.94 ± 0.17 µM | ASBT Pp*10^6 (cm/s) (ASBT-MDCK monolayers [3]): 20.7±0.7 ^a ×10^−6 cm/s

C[C@H](CCC(=O)NCC(=O)O)[C@H]1CC[C@H]2[C@@H]3[C@H](O)C[C@H]4C[C@H](OC(=O)c5cccnc5)CC[C@]4(C)[C@H]3CC[C@]12C [Compound 10, 3-nicotinoyl glycochenodeoxycholate]
Ki (ASBT [4]): 6.45 ± 0.66 µM | Ki (NTCP [1]; [12]): 5.38 ± 0.44 µM | Ki (NTCP [1]; [13]): < 25 µM | ASBT Norm Jmax (ASBT [8]; Jmax normalized to taurocholate Jmax of the same occasion, ASBT-MDCK): 2.11 and 2.1 | Jmax ASBT (ASBT [8]; not normalized, ASBT-MDCK): 0.000242 nmol/s/cm^2 | ASBT Kt (ASBT [8]; uptake into ASBT-MDCK monolayers, 10 min): 8.49 µM and 8.49 ± 1.34 µM | NTCP Norm Jmax (NTCP [9]; Jmax normalized to taurocholate Jmax of the same occasion, NTCP-HEK): 1.48 | Jmax NTCP (NTCP [9]; not normalized, NTCP-HEK): 0.00298 nmol/s/cm^2 | NTCP Kt (NTCP [9]; uptake into NTCP-HEK monolayers): 16.3 µM and 16.3 ± 3.0 µM | ASBT Pp*10^6 (cm/s) (ASBT-MDCK monolayers [7]; MDCK): 5.62±0.13 ×10^−6 cm/s | NTCP Pp*10^6 (cm/s) (NTCP-HEK monolayers): 12.7±0.9 ×10^−6 cm/s

C[C@H](CCC(=O)NCCS(=O)(=O)O)[C@H]1CC[C@H]2[C@@H]3[C@H](O)C[C@@H]4C[C@H](O)CC[C@]4(C)[C@H]3C[C@H](O)[C@]12C [taurocholate, Taurocholic acid, reference compound]
taurocholate Kt NTCP (NTCP [9]; value Kt was set to in regression): 5.31 µM

C[C@H](CCC(=O)O)[C@H]1CC[C@H]2[C@@H]3[C@@H](OC(=O)c4ccc(F)cc4)C[C@@H]4C[C@H](O)CC[C@]4(C)[C@H]3CC[C@]12C [Compound 3, 7-(4-fluorobenzoyloxy) ursodeoxycholate]
Ki (ASBT [4]): 10.3 ± 1.1 µM | Ki (NTCP [1]; [12]): 183 ± 32 µM | Ki (NTCP [1]; [13]): > 100 µM

Source: PMC3319149 (European Journal of Pharmaceutical Sciences, 2012)
